# Results: ChEMBL document CHEMBL3352173, “Optimization of pyrrolamide topoisomerase II inhibitors toward identification of an antibacterial clinical candidate (AZD5099)” (J Med Chem, 2014)
# Columns and labels:
# [1] = Percentage unbound in human plasma; assay type: ADME, cell-free
# Mus musculus [2] = assay: fAUC in methicillin-sensitive Staphylococcus aureus ARC516 infected in neutropenic CD1 mouse thigh model at 30 mg/kg, ip q6; assay type: ADME, organism-based; design: dose 30 mg/kg, route intraperitoneal; conditions: in vivo
# [3] = Bioavailability in CD1 mouse at 10 mg/kg, […]; assay type: ADME, organism-based; conditions: in vivo
# [4] = Clearance in rat at 10 mg/kg, iv; assay type: ADME, organism-based; design: dose 10 mg/kg, route intravenous; conditions: in vivo
# [5] = Clearance in CD1 mouse at 10 mg/kg, iv; assay type: ADME, organism-based; design: dose 10 mg/kg, route intravenous; conditions: in vivo
# [6] = Ratio of MIC for methicillin, quinolone-resistant Staphylococcus aureus to fraction unbound in human plasma; assay type: ADME
# [7] = Percentage unbound in mouse plasma; assay type: ADME, cell-free
# [8] = AUC in methicillin-sensitive Staphylococcus aureus ARC516 infected in neutropenic CD1 mouse thigh model at 30 mg/kg, ip q6; assay type: ADME, organism-based; design: dose 30 mg/kg, route intraperitoneal; conditions: in vivo
# Staphylococcus aureus [9] = assay: Antimicrobial activity against methicillin, quinolone-resistant Staphylococcus aureus by broth microdilution/CLSI method; assay type: functional
# Staphylococcus aureus [10] = assay: Antibacterial activity against methicillin-sensitive Staphylococcus aureus ARC516 infected in ip dosed neutropenic CD1 mouse thigh model assessed as decrease in bacterial viable counts treated for q6; assay type: functional; conditions: ARC516, Thigh muscle
# Staphylococcus aureus [11] = assay: Antimicrobial activity against methicillin-sensitive Staphylococcus aureus by broth microdilution/CLSI method; assay type: functional
# Moraxella catarrhalis = assay: Antimicrobial activity against Moraxella catarrhalis by broth microdilution/CLSI method; assay type: functional
# [12] = Clearance in dog at 10 mg/kg, iv; assay type: ADME, organism-based, Canis lupus familiaris; design: dose 10 mg/kg, route intravenous; conditions: plasma
# DNA gyrase subunit B = DNA gyrase subunit B (Staphylococcus aureus, UniProt P0A0K8); assay: Inhibition of ATPase activity of Staphylococcus aureus GyrB
# Sequence of DNA gyrase subunit B (P0A0K8 whole entry): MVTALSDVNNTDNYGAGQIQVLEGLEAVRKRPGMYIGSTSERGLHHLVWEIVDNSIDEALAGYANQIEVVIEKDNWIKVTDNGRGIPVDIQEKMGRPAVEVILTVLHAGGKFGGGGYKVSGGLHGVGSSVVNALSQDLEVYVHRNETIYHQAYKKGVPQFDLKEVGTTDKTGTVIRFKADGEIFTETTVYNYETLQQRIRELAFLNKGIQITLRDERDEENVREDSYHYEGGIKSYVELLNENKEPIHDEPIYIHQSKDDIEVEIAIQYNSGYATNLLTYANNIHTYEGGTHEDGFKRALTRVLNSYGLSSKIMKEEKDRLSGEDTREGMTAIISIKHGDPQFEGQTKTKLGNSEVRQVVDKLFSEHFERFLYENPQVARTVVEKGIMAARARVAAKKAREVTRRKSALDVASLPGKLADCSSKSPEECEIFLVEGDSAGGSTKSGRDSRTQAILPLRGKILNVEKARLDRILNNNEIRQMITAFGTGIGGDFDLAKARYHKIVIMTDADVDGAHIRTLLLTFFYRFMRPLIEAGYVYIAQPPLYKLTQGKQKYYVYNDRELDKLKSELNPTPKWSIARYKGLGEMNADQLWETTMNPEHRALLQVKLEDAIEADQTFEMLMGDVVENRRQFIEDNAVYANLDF
# Outline: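 IC50 was determined against S. aureus GyrB in the routine screening assay. The enzyme concentration limits resolution below 10 nM.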
# [13] = Clearance in Wistar rat at 10 mg/kg, iv; assay type: ADME, organism-based; design: dose 10 mg/kg, route intravenous; conditions: in vivo
# [14] = Solubility of the compound; assay type: physicochemical
# Streptococcus pyogenes = assay: Antimicrobial activity against Streptococcus pyogenes by broth microdilution/CLSI method; assay type: functional
# Escherichia coli [15] = assay: Antimicrobial activity against wild-type Escherichia coli Eco523 by broth microdilution/CLSI method; assay type: functional
# [16] = Bioavailability in dog at 10 mg/kg, iv; assay type: ADME, organism-based, Canis lupus familiaris; conditions: plasma
# [17] = Bioavailability in Wistar rat at 10 mg/kg, […]; assay type: ADME, organism-based; conditions: in vivo
# [18] = Dissociation constant, pKa of the compound; assay type: physicochemical
# [19] = Percentage unbound in rat plasma; assay type: ADME, cell-free
# Haemophilus influenzae = assay: Antimicrobial activity against Haemophilus influenzae by broth microdilution/CLSI method; assay type: functional
# [20] = Clearance in TR-negative Wistar rat at 10 mg/kg, iv; assay type: ADME, organism-based; design: dose 10 mg/kg, route intravenous; conditions: in vivo
# Escherichia coli [21] = assay: Antimicrobial activity against Escherichia coli tolC- by broth microdilution/CLSI method; assay type: functional
# [22] = Percentage unbound in dog plasma; assay type: ADME, cell-free, Canis lupus familiaris
# [23] = Octanol-phosphate buffer distribution coefficient, log D of the compound at pH 7.4 by shake flask method; assay type: physicochemical
# Staphylococcus aureus [24] = assay: Antibacterial activity against methicillin-sensitive Staphylococcus aureus ARC516 infected in neutropenic CD1 mouse thigh model assessed as decrease in bacterial viable counts at 30 mg/kg, ip q6; assay type: functional; conditions: route intraperitoneal
# Outline: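 Read-out is viable CFU recovered from the infected thigh after treatment. The change is expressed as log CFU relative to the bacterial burden at the start of treatment (the pre-treatment inoculum). Untreated infected controls are run in parallel and counted over the same infection-to-treatment interval.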
# Streptococcus pneumoniae = assay: Antibacterial activity against Streptococcus pneumoniae by broth microdilution/CLSI method; assay type: functional
# [25] = AUC in methicillin-sensitive Staphylococcus aureus ARC516 infected in neutropenic CD1 mouse thigh model at 30 mg/kg, ip q24; assay type: ADME, organism-based; design: dose 30 mg/kg, route intraperitoneal; conditions: in vivo
# [26] = biological target: T1, ATP-binding cassette sub-family C member 2 (Rattus norvegicus, UniProt Q63120); assay: Stimulation of ATPase activity of rat Mrp2 assessed as inorganic phosphate
# T1 sequence (Q63120 whole entry): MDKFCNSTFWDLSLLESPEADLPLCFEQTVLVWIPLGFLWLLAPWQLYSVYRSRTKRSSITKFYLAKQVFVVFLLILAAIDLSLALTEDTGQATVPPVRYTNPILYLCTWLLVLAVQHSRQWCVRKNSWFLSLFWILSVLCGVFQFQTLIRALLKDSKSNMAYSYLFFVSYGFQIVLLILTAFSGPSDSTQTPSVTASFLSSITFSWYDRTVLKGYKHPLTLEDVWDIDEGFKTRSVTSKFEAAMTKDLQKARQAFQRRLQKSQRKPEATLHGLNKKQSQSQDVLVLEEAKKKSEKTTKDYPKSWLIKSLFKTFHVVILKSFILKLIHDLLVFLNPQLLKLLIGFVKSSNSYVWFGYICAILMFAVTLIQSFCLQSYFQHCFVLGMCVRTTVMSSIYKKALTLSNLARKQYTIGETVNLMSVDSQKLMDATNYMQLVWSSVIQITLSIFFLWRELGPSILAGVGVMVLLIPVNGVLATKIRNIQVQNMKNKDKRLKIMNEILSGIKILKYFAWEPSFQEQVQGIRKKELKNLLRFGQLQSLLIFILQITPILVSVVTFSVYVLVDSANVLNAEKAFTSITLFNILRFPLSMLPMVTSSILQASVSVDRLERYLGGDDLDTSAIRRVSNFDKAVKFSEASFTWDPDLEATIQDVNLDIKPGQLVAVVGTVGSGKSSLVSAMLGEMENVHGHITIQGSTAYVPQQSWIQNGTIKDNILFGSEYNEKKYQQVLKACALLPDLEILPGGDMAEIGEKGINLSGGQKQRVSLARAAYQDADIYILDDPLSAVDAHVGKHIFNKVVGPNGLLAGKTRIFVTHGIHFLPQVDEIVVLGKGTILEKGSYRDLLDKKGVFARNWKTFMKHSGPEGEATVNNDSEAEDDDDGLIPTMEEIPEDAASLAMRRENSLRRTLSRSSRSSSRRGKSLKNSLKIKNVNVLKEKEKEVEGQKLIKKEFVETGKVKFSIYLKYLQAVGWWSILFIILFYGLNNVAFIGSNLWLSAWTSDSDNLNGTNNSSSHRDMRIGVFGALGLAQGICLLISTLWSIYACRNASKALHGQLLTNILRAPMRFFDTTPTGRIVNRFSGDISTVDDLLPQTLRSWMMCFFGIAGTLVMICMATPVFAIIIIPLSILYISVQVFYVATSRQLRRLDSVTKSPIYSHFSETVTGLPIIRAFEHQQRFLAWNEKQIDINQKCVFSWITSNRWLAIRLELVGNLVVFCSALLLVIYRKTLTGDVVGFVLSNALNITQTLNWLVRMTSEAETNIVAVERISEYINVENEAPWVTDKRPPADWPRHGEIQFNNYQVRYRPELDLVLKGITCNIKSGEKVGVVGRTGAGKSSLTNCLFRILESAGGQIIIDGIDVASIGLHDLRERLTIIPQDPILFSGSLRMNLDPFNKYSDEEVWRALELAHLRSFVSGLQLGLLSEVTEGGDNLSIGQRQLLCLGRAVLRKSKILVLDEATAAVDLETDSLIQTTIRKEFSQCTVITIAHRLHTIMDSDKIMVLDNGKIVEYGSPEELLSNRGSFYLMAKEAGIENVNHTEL
# [27] = biological target: T2, ATP-binding cassette sub-family C member 2 (Homo sapiens, UniProt Q92887); assay: Stimulation of ATPase activity of human MRP2 assessed as inorganic phosphate
# T2 sequence (Q92887 whole entry): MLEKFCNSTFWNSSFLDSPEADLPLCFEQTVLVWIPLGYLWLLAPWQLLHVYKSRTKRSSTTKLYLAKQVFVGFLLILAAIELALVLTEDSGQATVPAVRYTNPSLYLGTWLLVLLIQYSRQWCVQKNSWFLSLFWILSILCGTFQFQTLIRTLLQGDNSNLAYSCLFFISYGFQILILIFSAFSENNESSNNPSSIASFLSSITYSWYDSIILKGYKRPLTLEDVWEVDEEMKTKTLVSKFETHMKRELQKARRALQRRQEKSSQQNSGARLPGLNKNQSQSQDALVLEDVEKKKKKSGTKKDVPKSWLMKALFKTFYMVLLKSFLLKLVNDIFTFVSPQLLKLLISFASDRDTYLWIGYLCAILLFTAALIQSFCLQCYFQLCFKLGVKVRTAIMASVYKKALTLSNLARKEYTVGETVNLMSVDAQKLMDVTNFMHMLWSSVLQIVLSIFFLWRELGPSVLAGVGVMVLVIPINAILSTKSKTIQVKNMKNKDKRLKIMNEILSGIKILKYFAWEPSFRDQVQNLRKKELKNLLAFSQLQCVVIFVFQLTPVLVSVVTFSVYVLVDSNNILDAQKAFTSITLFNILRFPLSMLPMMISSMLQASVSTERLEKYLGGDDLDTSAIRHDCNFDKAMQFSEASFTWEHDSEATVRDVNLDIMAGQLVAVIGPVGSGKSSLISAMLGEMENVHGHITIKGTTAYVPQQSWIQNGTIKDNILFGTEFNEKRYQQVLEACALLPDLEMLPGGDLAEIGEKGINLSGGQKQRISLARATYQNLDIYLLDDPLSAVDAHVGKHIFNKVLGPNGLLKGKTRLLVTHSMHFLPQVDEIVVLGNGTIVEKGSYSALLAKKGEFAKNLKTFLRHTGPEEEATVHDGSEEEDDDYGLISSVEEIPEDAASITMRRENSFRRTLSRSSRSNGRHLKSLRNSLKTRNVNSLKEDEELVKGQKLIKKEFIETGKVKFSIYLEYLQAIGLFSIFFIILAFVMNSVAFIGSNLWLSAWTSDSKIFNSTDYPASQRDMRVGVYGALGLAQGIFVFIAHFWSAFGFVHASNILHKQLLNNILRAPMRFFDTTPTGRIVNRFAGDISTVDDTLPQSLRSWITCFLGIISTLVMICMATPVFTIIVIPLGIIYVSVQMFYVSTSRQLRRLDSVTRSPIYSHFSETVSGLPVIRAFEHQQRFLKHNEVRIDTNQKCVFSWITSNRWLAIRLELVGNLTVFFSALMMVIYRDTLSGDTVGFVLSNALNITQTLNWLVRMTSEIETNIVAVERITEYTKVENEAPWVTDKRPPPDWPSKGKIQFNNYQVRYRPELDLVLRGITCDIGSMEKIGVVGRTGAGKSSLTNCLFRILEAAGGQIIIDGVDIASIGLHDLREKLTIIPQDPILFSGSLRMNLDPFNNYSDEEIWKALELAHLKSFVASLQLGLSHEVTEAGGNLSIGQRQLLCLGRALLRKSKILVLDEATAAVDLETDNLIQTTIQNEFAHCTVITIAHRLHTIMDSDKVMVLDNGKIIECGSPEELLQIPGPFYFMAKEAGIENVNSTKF
# [28] = biological target: T1, ATP-binding cassette sub-family C member 2; assay: Inhibition of ATPase activity of rat Mrp2 assessed as inorganic phosphate
# Staphylococcus aureus [29] = assay: Antibacterial activity against methicillin-sensitive Staphylococcus aureus ARC516 infected in neutropenic CD1 mouse thigh model assessed as decrease in bacterial viable counts at 30 mg/kg, ip q24; assay type: functional; conditions: route intraperitoneal
# Mus musculus [30] = assay: fAUC in methicillin-sensitive Staphylococcus aureus ARC516 infected in neutropenic CD1 mouse thigh model at 30 mg/kg, ip q24; assay type: ADME, organism-based; design: dose 30 mg/kg, route intraperitoneal; conditions: in vivo
# [31] = biological target: T2, ATP-binding cassette sub-family C member 2; assay: Inhibition of ATPase activity of human MRP2 assessed as inorganic phosphate
# Staphylococcus aureus [32] = assay: Antibacterial activity against methicillin-sensitive Staphylococcus aureus ARC516 infected in ip dosed neutropenic CD1 mouse thigh model assessed as decrease in bacterial viable counts treated for q24; assay type: functional; conditions: ARC516, Thigh muscle
# [33] = Staphylococcus aureus, read-out: MIC
# [34] = Moraxella catarrhalis, read-out: MIC
# [35] = Escherichia coli, Eco523, read-out: MIC
# [36] = Haemophilus influenzae, read-out: MIC
# [37] = Escherichia coli, read-out: MIC
# [38] = Streptococcus pneumoniae, read-out: MIC
Structure (SMILES),fraction unbound [1],clearance [4],clearance [5],Ratio [6],fraction unbound [7],MIC (Staphylococcus aureus [9]; [33]),MIC (Staphylococcus aureus [11]; [33]),MIC (Moraxella catarrhalis; [34]),clearance [12],IC50 (DNA gyrase subunit B),clearance [13],MIC (Streptococcus pyogenes),MIC (Escherichia coli [15]; [35]),bioavailability [17],pKa [18],fraction unbound [19],MIC (Haemophilus influenzae; [36]),clearance [20],MIC (Escherichia coli [21]; [37]),fraction unbound [22],also measured
CO[C@H]1CN(c2nc(-c3ncccn3)c(C(=O)O)s2)CC[C@H]1NC(=O)c1[nH]c(C)c(Cl)c1Cl,0.096,34 mL/min/kg,22 mL/min/kg,1.25,0.18,0.12 µg/mL,0.09 µg/mL,0.031 µg/mL,1.9 mL/min/kg,< 0.01 µM,18 mL/min/kg,0.016 µg/mL,23 µg/mL,100%,5.2,0.19,0.2 µg/mL,9.3 mL/min/kg,0.5 µg/mL,0.24,fAUC (Mus musculus [2]): 6700 ng·h/mL; bioavailability [3]: 100%; AUC [8]: 37600 ng·h/mL; MIC (Staphylococcus aureus [10]): 0.06 µg/mL; solubility [14]: 350 µM; bioavailability [16]: 100%; logD [23]: 0.54; deltalog10CFU (Staphylococcus aureus [24]): -1.57; MIC (Streptococcus pneumoniae; [38]): 0.008 µg/mL
COCC(COC)NC(=O)c1nc(N2CC[C@@H](NC(=O)c3[nH]c(C)c(Cl)c3Cl)[C@@H](OC)C2)sc1C(=O)O,0.021,18 mL/min/kg,5.35 mL/min/kg,2.3,0.042,0.049 µg/mL,0.05 µg/mL,< 0.008 µg/mL,1.6 mL/min/kg,< 0.01 µM,13 mL/min/kg,0.016 µg/mL,23 µg/mL,–,4.5,0.038,0.1 µg/mL,3 mL/min/kg,1.3 µg/mL,0.12,AUC [25]: 148000 ng·h/mL; bioavailability [3]: 25%; EC50 [26]: > 200 µM; solubility [14]: 860 µM; EC50 [27]: > 200 µM; bioavailability [16]: 29%; IC50 [28]: 75 µM; deltalog10CFU (Staphylococcus aureus [29]): -0.16; fAUC (Mus musculus [30]): 6260 ng·h/mL; IC50 [31]: 200 µM; MIC (Staphylococcus aureus [32]): 0.03 µg/mL; logD [23]: 1; MIC (Streptococcus pneumoniae; [38]): 0.016 µg/mL
Cc1[nH]c(C(=O)NC2CCN(c3ncc(C(=O)O)s3)CC2)c(Cl)c1Cl,–,–,15.5 mL/min/kg,–,0.089,13 µg/mL,11 µg/mL,2.2 µg/mL,3 mL/min/kg,0.062 µM,78 mL/min/kg,0.79 µg/mL,> 64 µg/mL,6.7%,3.4,0.086,0.5 µg/mL,20 mL/min/kg,0.22 µg/mL,0.12,EC50 [26]: 27 µM; EC50 [27]: 145 µM; IC50 [28]: > 200 µM; IC50 [31]: > 200 µM; MIC (Streptococcus pneumoniae; [38]): 0.81 µg/mL
COCCNC(=O)c1nc(N2CC[C@@H](NC(=O)c3[nH]c(C)c(Cl)c3Cl)[C@@H](OC)C2)sc1C(=O)O,0.027,9.5 mL/min/kg,57 mL/min/kg,3.3,0.0585,0.089 µg/mL,0.078 µg/mL,0.17 µg/mL,3 mL/min/kg,< 0.01 µM,2.1 mL/min/kg,0.017 µg/mL,24 µg/mL,34%,4.4,0.038,0.15 µg/mL,1.5 mL/min/kg,0.62 µg/mL,0.082,bioavailability [3]: 57%; EC50 [26]: > 200 µM; solubility [14]: 880 µM; EC50 [27]: > 200 µM; bioavailability [16]: 100%; IC50 [28]: 78 µM; IC50 [31]: 100 µM; logD [23]: 1.2; MIC (Streptococcus pneumoniae; [38]): 0.018 µg/mL
CO[C@H]1CN(c2ncc(C(=O)O)s2)CC[C@H]1NC(=O)c1[nH]c(C)c(Cl)c1Cl,0.071,52 mL/min/kg,99 mL/min/kg,7,–,–,–,–,26 mL/min/kg,< 0.01 µM,34 mL/min/kg,–,–,6.7%,3.6,–,–,9.1 mL/min/kg,–,0.22,EC50 [26]: 38 µM; MIC (Staphylococcus aureus [9]): 0.5 µg/mL; MIC (Staphylococcus aureus [11]): 0.32 µg/mL; MIC (Moraxella catarrhalis): 0.031 µg/mL; EC50 [27]: 71 µM; MIC (Escherichia coli [15]): 64 µg/mL; IC50 [28]: > 200 µM; MIC (Haemophilus influenzae): 0.18 µg/mL; MIC (Escherichia coli [21]): 0.18 µg/mL; IC50 [31]: > 200 µM; MIC (Streptococcus pneumoniae): 0.016 µg/mL
